# Laboratory results published in ChEMBL document CHEMBL1137254, “Structurally simple, potent, Plasmodium selective farnesyltransferase inhibitors that arrest the growth of malaria parasites” (J Med Chem, 2006).
# Biological target: T1, Protein farnesyltransferase (PFT) (Plasmodium falciparum) (UniProt Q5EI73+Q5EI74)
# Test: Inhibition of Plasmodium falciparum PFT at 50 nM
# Settings: not given
row,SMILES,inhibition
1,Cn1cnc(S(=O)(=O)N(CCN(Cc2cncn2C)c2ccc(C#N)cc2)Cc2cccnc2)c1,74%
2,Cn1cncc1CN(CCN(Cc1ccccc1)S(=O)(=O)c1ccccc1)c1ccc(C#N)cc1,69%
3,C=C(C)CN(CCN(Cc1cncn1C)c1ccc(C#N)cc1)S(=O)(=O)c1cn(C)cn1,77%
4,Cn1cnc(S(=O)(=O)N(CCN(Cc2cncn2C)c2ccc(C#N)cc2)CC2CCCCC2)c1,93%
5,Cn1cnc(S(=O)(=O)N(CCN(Cc2cncn2C)c2ccc(C#N)cc2)Cc2ccncc2)c1,62%
6,Cn1cnc(S(=O)(=O)N(CCN(Cc2cncn2C)c2ccc(C#N)cc2)Cc2ccccn2)c1,93%
7,CC(=O)N1CCC(CN(CCN(Cc2cncn2C)c2ccc(C#N)cc2)S(=O)(=O)c2cn(C)cn2)CC1,44%
8,Cn1cnc(S(=O)(=O)N(CCN(Cc2cncn2C)c2ccc(Br)cc2)Cc2ccccc2)c1,95%
9,Cn1cnc(S(=O)(=O)N(CCN(Cc2cncn2C)c2ccc(C#N)cc2)Cc2ccc(-c3ccccc3)cc2)c1,19%
10,Cn1cnc(S(=O)(=O)N(CCN(Cc2cncn2C)c2ccc(C#N)cc2)Cc2ccc(-n3cccc3)cc2)c1,85%
11,CN(C)c1cccc2c(S(=O)(=O)N(CCN(Cc3cncn3C)c3ccc(C#N)cc3)Cc3ccccc3)cccc12,29%
12,Cn1cnc(S(=O)(=O)N(CCN(Cc2cncn2C)c2ccc(C#N)cc2)CC2CCN(C(=O)OC(C)(C)C)CC2)c1,96%

# Further lines, results first:
row,inhibition,SMILES
1,95%,Cn1cncc1CN(CCN(Cc1ccccc1)S(=O)(=O)c1ccccn1)c1ccc(C#N)cc1
2,0%,CN(C)c1cccc2c(S(=O)(=O)N(CCN(Cc3c[nH]cn3)c3ccccc3)Cc3ccccc3)cccc12
3,35%,Cn1cncc1CN(CCN(Cc1ccccc1)S(=O)(=O)c1cccc2cccnc12)c1ccc(C#N)cc1
4,74%,Cn1cncc1CN(CCN(Cc1ccccc1)S(=O)(=O)c1cccs1)c1ccc(C#N)cc1
5,7%,O=S(=O)(c1ccccc1)N(CCN(Cc1c[nH]cn1)c1ccccc1)Cc1ccccc1
6,80%,Cn1cnc(S(=O)(=O)N(CCN(Cc2c[nH]cn2)c2ccc(Br)cc2)Cc2ccccc2)c1
7,74%,Cn1cnc(S(=O)(=O)N(CCN(Cc2cncn2C)c2ccc(C#N)cc2)Cc2cccc(-n3cccc3)c2)c1
8,0%,O=S(=O)(c1cccc2cccnc12)N(CCN(Cc1c[nH]cn1)c1ccccc1)Cc1ccccc1

# Species: Mus musculus
# Test: Half life in mouse liver microsome
# Assay type: ADME
# Settings: microsomes
# In short: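 Pooled female liver microsomes were preincubated at 37 °C for 10 min in phosphate buffer with MgCl2, EDTA, an NADPH regenerating system and glucose-6-phosphate dehydrogenase. Inhibitor was then added in DMSO. Samples were quenched with acetonitrile plus internal standard at set time points and frozen at −20 °C. Parent and metabolites were quantified by LC/MS to give t1/2.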
row,SMILES,T1/2
1,Cn1cnc(S(=O)(=O)N(CCN(Cc2cncn2C)c2ccc(C#N)cc2)Cc2ccc(-c3ccccc3)cc2)c1,3 min

# Biological target: T1, Protein farnesyltransferase (PFT) (Plasmodium falciparum)
# Test: Selectivity for inhibition of Plasmodium falciparum PFT over rat PFT
# Assay type: protein-complex assay
# Settings: not given
row,SMILES,Selectivity ratio
1,Cn1cncc1CN(CCN(Cc1ccccc1)S(=O)(=O)c1ccccc1)c1ccc(C#N)cc1,1.5
2,Cn1cnc(S(=O)(=O)N(CCN(Cc2cncn2C)c2ccc(C#N)cc2)CC2CCCCC2)c1,1.7
3,Cn1cnc(S(=O)(=O)N(CCN(Cc2cncn2C)c2ccc(C#N)cc2)Cc2ccc(-c3ccccc3)cc2)c1,3.7
4,CN(C)c1cccc2c(S(=O)(=O)N(CCN(Cc3cncn3C)c3ccc(C#N)cc3)Cc3ccccc3)cccc12,3.3

# Biological target: T1, Protein farnesyltransferase (PFT) (Plasmodium falciparum)
# Test: Inhibition of Plasmodium falciparum PFT at 5 nM
# Settings: not given
row,SMILES,inhibition
1,Cn1cnc(S(=O)(=O)N(CCN(Cc2cncn2C)c2ccc(C#N)cc2)Cc2cccnc2)c1,18%
2,Cn1cncc1CN(CCN(Cc1ccccc1)S(=O)(=O)c1ccccc1)c1ccc(C#N)cc1,18%
3,C=C(C)CN(CCN(Cc1cncn1C)c1ccc(C#N)cc1)S(=O)(=O)c1cn(C)cn1,6%
4,Cn1cnc(S(=O)(=O)N(CCN(Cc2cncn2C)c2ccc(C#N)cc2)CC2CCCCC2)c1,63%
5,Cn1cnc(S(=O)(=O)N(CCN(Cc2cncn2C)c2ccc(C#N)cc2)Cc2ccncc2)c1,22%
6,Cn1cnc(S(=O)(=O)N(CCN(Cc2cncn2C)c2ccc(C#N)cc2)Cc2ccccn2)c1,64%
7,CC(=O)N1CCC(CN(CCN(Cc2cncn2C)c2ccc(C#N)cc2)S(=O)(=O)c2cn(C)cn2)CC1,8%
8,Cn1cnc(S(=O)(=O)N(CCN(Cc2cncn2C)c2ccc(Br)cc2)Cc2ccccc2)c1,70%
9,Cn1cnc(S(=O)(=O)N(CCN(Cc2cncn2C)c2ccc(C#N)cc2)Cc2ccc(-c3ccccc3)cc2)c1,10%
10,Cn1cnc(S(=O)(=O)N(CCN(Cc2cncn2C)c2ccc(C#N)cc2)Cc2ccc(-n3cccc3)cc2)c1,39%
11,CN(C)c1cccc2c(S(=O)(=O)N(CCN(Cc3cncn3C)c3ccc(C#N)cc3)Cc3ccccc3)cccc12,6%
12,Cn1cnc(S(=O)(=O)N(CCN(Cc2cncn2C)c2ccc(C#N)cc2)CC2CCN(C(=O)OC(C)(C)C)CC2)c1,81%

# Other lines, results leading:
row,inhibition,SMILES
1,64%,Cn1cncc1CN(CCN(Cc1ccccc1)S(=O)(=O)c1ccccn1)c1ccc(C#N)cc1
2,14%,Cn1cncc1CN(CCN(Cc1ccccc1)S(=O)(=O)c1cccc2cccnc12)c1ccc(C#N)cc1
3,17%,Cn1cncc1CN(CCN(Cc1ccccc1)S(=O)(=O)c1cccs1)c1ccc(C#N)cc1
4,37%,Cn1cnc(S(=O)(=O)N(CCN(Cc2cncn2C)c2ccc(C#N)cc2)Cc2cccc(-n3cccc3)c2)c1

# System: Plasmodium falciparum
# Test: Inhibition of Plasmodium falciparum K1 growth as reduced [3H]hypoxanthine incorporation
# Assay type: functional
# Settings: K1, 72 h, read-out: ED50 (the source's name)
# In short: (§1)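 Inhibitor in DMSO was added to P. falciparum culture (0.5% parasitemia, 0.5% hematocrit) in RPMI-1640 with 20% human A+ plasma. Cultures were held 48 h at 37 °C under 5% CO2/5% O2/90% N2, then pulsed with [8-3H]hypoxanthine (0.3 μCi) for 24 h more. Cells were harvested and counted by β-scintillation. Background from uninfected RBCs was subtracted, with DMSO set as 100%. ED50 was obtained by linear regression.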
row,SMILES,EC50
1,Cn1cnc(S(=O)(=O)N(CCN(Cc2cncn2C)c2ccc(C#N)cc2)Cc2cccc(-n3cccc3)c2)c1,4000 nM

# System: not listed separately
# Test: Apparent permeability in Caco-2 cells
# Assay type: ADME, cell-based
# Settings: human
row,SMILES,Papp
1,Cn1cnc(S(=O)(=O)N(CCN(Cc2cncn2C)c2ccc(C#N)cc2)CC2CCCCC2)c1,1.5 ×10⁻⁶ cm/s

# System: not listed separately
# Test: Tmax in mouse at 50 mg/kg, po
# Assay type: ADME, organism-based
# Set-up: dose 50 mg/kg, route oral
# Settings: in vivo
# In short: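 Oral gavage at 50 mg/kg in 90% saline, 3% ethanol, 7% Tween; inhibitor concentration in plasma followed over 5 h. Values are averages of three animals per species (mice or rats). Reported parameters are AUC, Cmax, Tmax and elimination t1/2.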
row,Tmax,SMILES
1,30 min,Cn1cncc1CN(CCN(Cc1ccccc1)S(=O)(=O)c1ccccn1)c1ccc(C#N)cc1

# Biological target: T2, Protein farnesyltransferase (PFT) (Plasmodium falciparum, UniProt Q5EI73+Q5EI74)
# T2 sequence (Q5EI73 whole entry): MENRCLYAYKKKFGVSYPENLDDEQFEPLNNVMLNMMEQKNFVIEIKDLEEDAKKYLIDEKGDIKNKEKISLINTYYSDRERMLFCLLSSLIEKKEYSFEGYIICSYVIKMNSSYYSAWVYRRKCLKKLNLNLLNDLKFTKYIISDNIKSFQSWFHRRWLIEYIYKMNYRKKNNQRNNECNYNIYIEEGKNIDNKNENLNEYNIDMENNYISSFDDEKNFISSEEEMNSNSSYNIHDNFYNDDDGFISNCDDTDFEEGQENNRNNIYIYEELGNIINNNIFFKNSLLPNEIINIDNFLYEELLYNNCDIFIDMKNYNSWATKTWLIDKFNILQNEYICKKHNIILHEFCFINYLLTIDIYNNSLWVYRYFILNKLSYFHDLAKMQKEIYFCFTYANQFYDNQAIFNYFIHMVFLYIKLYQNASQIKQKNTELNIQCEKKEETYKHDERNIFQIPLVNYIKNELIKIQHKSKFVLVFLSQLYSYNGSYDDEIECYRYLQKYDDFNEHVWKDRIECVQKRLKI
# T2 sequence (Q5EI74 whole entry): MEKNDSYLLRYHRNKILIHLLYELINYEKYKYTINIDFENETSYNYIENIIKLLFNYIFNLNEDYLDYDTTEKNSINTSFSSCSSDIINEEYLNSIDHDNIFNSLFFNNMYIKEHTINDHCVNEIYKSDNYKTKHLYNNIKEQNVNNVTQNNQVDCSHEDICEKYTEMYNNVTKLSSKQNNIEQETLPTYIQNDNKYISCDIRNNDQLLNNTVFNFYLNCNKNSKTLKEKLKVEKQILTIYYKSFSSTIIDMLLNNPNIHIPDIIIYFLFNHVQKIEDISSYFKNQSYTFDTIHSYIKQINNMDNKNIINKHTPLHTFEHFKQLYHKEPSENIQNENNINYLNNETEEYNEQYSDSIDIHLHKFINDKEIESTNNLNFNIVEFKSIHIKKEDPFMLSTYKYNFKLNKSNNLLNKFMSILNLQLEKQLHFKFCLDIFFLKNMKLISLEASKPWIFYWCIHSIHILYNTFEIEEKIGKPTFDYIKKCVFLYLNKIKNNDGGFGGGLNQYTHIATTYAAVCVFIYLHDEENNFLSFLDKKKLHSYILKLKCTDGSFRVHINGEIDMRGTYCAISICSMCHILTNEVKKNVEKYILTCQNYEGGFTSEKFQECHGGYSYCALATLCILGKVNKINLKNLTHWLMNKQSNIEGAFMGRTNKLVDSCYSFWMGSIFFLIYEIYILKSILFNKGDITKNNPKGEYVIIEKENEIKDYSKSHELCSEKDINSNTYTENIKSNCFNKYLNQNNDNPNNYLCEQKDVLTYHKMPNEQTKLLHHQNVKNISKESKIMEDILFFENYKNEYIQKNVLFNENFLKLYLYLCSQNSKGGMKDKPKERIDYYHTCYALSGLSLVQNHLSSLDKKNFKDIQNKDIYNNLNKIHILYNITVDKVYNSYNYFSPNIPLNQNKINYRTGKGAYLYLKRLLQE
# Test: Inhibition of Plasmodium falciparum PFT
# Assay type: protein-complex assay
# Settings: not given
row,SMILES,IC50
1,Cn1cncc1CN(CCN(Cc1ccccc1)S(=O)(=O)c1ccccc1)c1ccc(C#N)cc1,8.9 nM
2,Cn1cnc(S(=O)(=O)N(CCN(Cc2cncn2C)c2ccc(C#N)cc2)CC2CCCCC2)c1,4.5 nM
3,Cn1cnc(S(=O)(=O)N(CCN(Cc2cncn2C)c2ccc(C#N)cc2)Cc2ccccn2)c1,2.1 nM
4,Cn1cnc(S(=O)(=O)N(CCN(Cc2cncn2C)c2ccc(Br)cc2)Cc2ccccc2)c1,2 nM
5,Cn1cnc(S(=O)(=O)N(CCN(Cc2cncn2C)c2ccc(C#N)cc2)Cc2ccc(-c3ccccc3)cc2)c1,240 nM
6,CN(C)c1cccc2c(S(=O)(=O)N(CCN(Cc3cncn3C)c3ccc(C#N)cc3)Cc3ccccc3)cccc12,55 nM

# System: Plasmodium falciparum
# Test: Inhibition of Plasmodium falciparum 3D7 growth as reduced [3H]hypoxanthine incorporation
# Assay type: functional
# Settings: 3D7, 72 h, read-out: ED50 (the source's name)
# In short: as §1
row,SMILES,EC50
1,Cn1cnc(S(=O)(=O)N(CCN(Cc2cncn2C)c2ccc(C#N)cc2)Cc2cccc(-n3cccc3)c2)c1,2500 nM
